This is an account of results in ChEMBL document CHEMBL2062521, “Discovery of 1-(β-amino substituted-β-alanyl)-N,N-dimethylindoline-2-carboxamides as novel nonpeptide antagonists of nociceptin/orphanin FQ receptor: efficient design, synthesis, and structure-activity relationship studies” (Eur J Med Chem, 2012).

Series [1] deals with T1, Nociceptin receptor (Homo sapiens, UniProt P41146). Briefly: Displacement of [3H]N/OFQ from human recombinant ORL1 receptor expressed in HEK293 cells at 1 uM after 45 mins by scintillation proximity assay. The series is classed as cell-based. The method, boiled down:
(§1)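 Compound at 10^-11–10^-5 M (six 10-fold steps), duplicates; nonspecific binding with 1 µM N/OFQ. IC50 by nonlinear regression, Ki by Cheng–Prusoff; percent inhibition reported at 1 µM.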

The target in series [2] is T1, Nociceptin receptor. In words: Displacement of [3H]N/OFQ from human recombinant ORL1 receptor expressed in HEK293 cells after 45 mins by scintillation proximity assay. The class given is cell-based. The method, boiled down: as §1
On the technique in general: Loss of bound radioactivity is the signal in a displacement assay; it reports binding, not function.

Series [3] concerns the target Mu-type opioid receptor (Homo sapiens, UniProt P35372). In words: Displacement of [3H]DAMGO from human recombinant MOP receptor expressed in CHO-K1 cells after 45 mins by scintillation proximity assay. The series is classed as cell-based.
The target in series [4] is T1, Nociceptin receptor. In words: Antagonist activity at human recombinant ORL1 receptor expressed in HEK293 cells assessed as inhibition of N/OFQ-induced [35S]GTPgammaS binding to alpha-unit of G-protein after 1.5 hrs by scintillation counting. The series is classed as functional, cell-based. The method, boiled down: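 Membranes from HEK-293 cells expressing hNOP receptor, incubated 1.5 h at 25 °C with 10 nM N/OFQ and compound at six concentrations (0.1 nM–10 µM) in 20 mM HEPES pH 7.4, 100 mM NaCl, 5 mM MgCl2, 1 mM EDTA, 5 µM GDP, 400 pM [35S]GTPγS, WGA-SPA beads. Duplicates; NSB with 10 µM unlabelled GTPγS; basal without ligands.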
(In general: GTPγS resists hydrolysis and so accumulates on activated G proteins.)

The species named for series [5] is Homo sapiens. Briefly: Selectivity ratio of Ki for human recombinant MOP receptor to Ki for human recombinant ORL1 receptor.
The nature of series [6]: Half life in human liver microsomes by HPLC/MS/MS analysis. The series is classed as ADME, Microsome. A general note: Microsomes from liver hold many membrane-bound enzymes, among them those of drug oxidation.

SMILES strings stand for the structures. Active and inactive are the calls of the source. The calls are words filed in the database; no cut-off is given here.

Chain of Mu-type opioid receptor (P35372 whole entry): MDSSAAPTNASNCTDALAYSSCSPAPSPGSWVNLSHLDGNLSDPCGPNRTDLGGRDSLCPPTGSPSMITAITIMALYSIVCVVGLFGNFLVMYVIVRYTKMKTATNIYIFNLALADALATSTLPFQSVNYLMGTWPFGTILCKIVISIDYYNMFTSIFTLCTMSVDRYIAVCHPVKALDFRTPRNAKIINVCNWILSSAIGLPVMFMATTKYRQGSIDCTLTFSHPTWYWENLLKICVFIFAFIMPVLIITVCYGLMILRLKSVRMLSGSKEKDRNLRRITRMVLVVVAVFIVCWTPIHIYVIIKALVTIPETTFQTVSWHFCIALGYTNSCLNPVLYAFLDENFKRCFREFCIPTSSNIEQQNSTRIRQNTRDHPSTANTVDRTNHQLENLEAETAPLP
T1 sequence (P41146 whole entry): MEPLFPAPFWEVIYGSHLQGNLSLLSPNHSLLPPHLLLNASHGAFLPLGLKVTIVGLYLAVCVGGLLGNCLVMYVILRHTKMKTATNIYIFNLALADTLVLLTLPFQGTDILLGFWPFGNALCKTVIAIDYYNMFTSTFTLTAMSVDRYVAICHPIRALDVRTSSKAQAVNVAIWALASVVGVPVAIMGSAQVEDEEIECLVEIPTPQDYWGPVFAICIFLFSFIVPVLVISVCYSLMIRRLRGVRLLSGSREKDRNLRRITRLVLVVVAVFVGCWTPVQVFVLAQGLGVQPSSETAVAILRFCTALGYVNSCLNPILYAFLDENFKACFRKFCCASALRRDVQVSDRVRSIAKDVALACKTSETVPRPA

With `CN(C)C(=O)C1Cc2ccccc2N1C(=O)CCN1CCC(N2CCCCC2)CC1` (racemic), in series [1], the inhibition (usually the change of the read-out against control, counted positive when it falls) was “inactive”. In addition, the results for the Ki in series [2] and in series [3] were over 250 nM and over 450 nM, respectively.

Regarding `CN(C)C(=O)C1Cc2ccccc2N1C(=O)CCN1CCc2ccccc2C1` (racemic), the inhibition in series [1] came out at 11%. In series [2], the Ki (usually the dissociation constant of the complex between target and ligand, obtained from inhibition or displacement) was over 250 nM.

Regarding `CCCC(C)N1CCN(CCC(=O)N2c3ccccc3CC2C(=O)N(C)C)CC1` (racemic), the inhibition in series [1] came to 40%. Also, the Ki in series [2] was over 250 nM; in series [3] it was over 450 nM.

Turning to `CN(C)C(=O)[C@@H]1Cc2ccccc2N1C(=O)CCN1CCC(c2ccccc2)CC1`, the Ki was found to be 13.6 nM in series [2] and 80.7 nM in series [3]. In addition, the IC50 (as a rule, the point on the concentration scale where inhibition reaches its midpoint) in series [4] was found to be 138 nM. For the same compound, the Ratio Ki in series [5] stood at 5.9. Moreover, the half-life (usually the time in which the quantity being followed falls by half) in series [6] was 55 min.

Turning to `CN(C)C(=O)C1Cc2ccccc2N1C(=O)CCN1CCN(C2CCCCCCC2)CC1` (racemic), the inhibition in series [1] came out at 12%. Moreover, the Ki in series [2] is over 250 nM.

As for `CN(C)C(=O)C1Cc2ccccc2N1C(=O)CCN1CCN(C2CCCC2)CC1` (racemic), the inhibition in series [1] worked out at 3%. For the same compound, the Ki in series [2] was over 250 nM.

Take `CN(C)C(=O)C1Cc2ccccc2N1C(=O)CCN1CCC(C2CCCCC2)CC1` (racemic): the Ki in series [2] came to 286 nM.

Regarding `Cc1ccccc1N1CCN(CCC(=O)N2c3ccccc3CC2C(=O)N(C)C)CC1` (racemic), the Ki in series [2] turned out to be 11.6 nM; in series [3], 318 nM. In addition, the Ratio Ki in series [5] turned out to be 27.

For `CCC(CC)N1CCN(CCC(=O)N2c3ccccc3CC2C(=O)N(C)C)CC1` (racemic), the Ki in series [2] is 101 nM; in series [3], over 450 nM.

With `Cc1ccc(N2CCN(CCC(=O)N3c4ccccc4CC3C(=O)N(C)C)CC2)c(C)c1` (racemic), the inhibition in series [1] amounted to 25%. Moreover, in series [2], the Ki was over 250 nM.

Turning to `CN(C)C(=O)C1Cc2ccccc2N1C(=O)CCN1Cc2cccc3cccc(c23)C1` (racemic), the inhibition in series [1] amounted to 15%. For the same compound, the Ki in series [2] was over 250 nM.

On to `CN(C)C(=O)[C@@H]1Cc2ccccc2N1C(=O)CCN1CCC(c2ccc(F)cc2)CC1`, for which the Ki was found to be 9.84 nM in series [2] and 238 nM in series [3]. Moreover, in series [4], the IC50 is 107 nM. The half-life in series [6] is 82 min.

For the compound `Cc1cccc(C)c1C1CCN(CCC(=O)N2c3ccccc3C[C@H]2C(=O)N(C)C)CC1`, the Ki in series [2] was determined as 0.96 nM; in series [3], 82.1 nM. In addition, the IC50 in series [4] is 12 nM. The Ratio Ki in series [5] stood at 86. Moreover, the half-life in series [6] was determined as 19 min.

Regarding `CN(C)C(=O)C1Cc2ccccc2N1C(=O)CCN1CCC(c2ccccc2F)CC1` (racemic), the Ki in series [2] amounted to 26.5 nM.

For `Cc1ccccc1C1CCN(CCC(=O)N2c3ccccc3C[C@H]2C(=O)N(C)C)CC1`, the results for the Ki in series [2] and in series [3] were 3.03 nM and 67.2 nM, respectively. Moreover, in series [4], the IC50 was found to be 44 nM. The Ratio Ki in series [5] turned out to be 22. In series [6], the half-life turned out to be 24 min.

For the compound `CN(C)C(=O)C1Cc2ccccc2N1C(=O)CCN1Cc2ccccc2C1` (racemic), the inhibition in series [1] was determined as 16%. In series [2], the Ki was over 250 nM.

`CCOc1ccccc1N1CCN(CCC(=O)N2c3ccccc3CC2C(=O)N(C)C)CC1` (racemic): the Ki in series [2] came out at 128 nM; in series [3], 29.8 nM. The Ratio Ki in series [5] was 0.23.

`CN(C)C(=O)C1Cc2ccccc2N1C(=O)CCN1CCN(C2CCCCC2)CC1` (racemic): the inhibition in series [1] was 11%. Besides, the values for the Ki in series [2] and in series [3] were over 250 nM and over 450 nM, respectively.

Regarding `CN(C)C(=O)C1Cc2ccccc2N1C(=O)CCN1CC[C@@H]2c3ccccc3CC[C@@H]2C1` (mixture of isomers), the inhibition in series [1] was determined as 33%. The Ki in series [2] is over 250 nM.

For the compound `Cc1ccccc1C1CCN(CCC(=O)N2c3ccccc3CC2C(=O)N(C)C)CC1` (racemic), the values for the Ki in series [2] and in series [3] were 5.55 nM and 138 nM, respectively. For the same compound, the IC50 in series [4] amounted to 116 nM. In series [5], the Ratio Ki was determined as 25.

On to `CN(C)C(=O)C1Cc2ccccc2N1C(=O)CCN1CCN(c2ccccc2)CC1` (racemic), for which, in series [1], the inhibition came to 43%. The Ki is over 250 nM in series [2] and 397 nM in series [3]. Also, in series [4], the IC50 worked out at 48000 nM.

With `CN(C)C(=O)C1Cc2ccccc2N1C(=O)CCN1CCN(C2CCCCCC2)CC1` (racemic), in series [1], the inhibition worked out at 12%. Moreover, the Ki in series [2] was over 250 nM.

On to `Cc1cc(F)ccc1C1CCN(CCC(=O)N2c3ccccc3C[C@H]2C(=O)N(C)C)CC1`, for which the values for the Ki in series [2] and in series [3] were 3.79 nM and 139 nM, respectively. For the same compound, the IC50 in series [4] was 42 nM. Besides, in series [6], the half-life is 43 min.

Turning to `CN(C)C(=O)C1Cc2ccccc2N1C(=O)CCN1CCN(c2cnccn2)CC1` (racemic), the inhibition in series [1] amounted to 37%. Besides, the Ki is over 250 nM in series [2] and 235 nM in series [3].

As to `Cc1cccc(N2CCN(CCC(=O)N3c4ccccc4CC3C(=O)N(C)C)CC2)c1` (racemic), the inhibition in series [1] came to 13%. For the same compound, in series [2], the Ki is over 250 nM.

In the case of `CC(c1ccccc1)N1CCN(CCC(=O)N2c3ccccc3CC2C(=O)N(C)C)CC1` (racemic), the inhibition in series [1] stood at 21%. Besides, the values for the inhibitory constant (Ki) in series [2] and in series [3] were over 250 nM and over 450 nM, respectively.

Turning to `CN(C)C(=O)[C@@H]1Cc2ccccc2N1C(=O)CCN1CC2CCC(C1)C2c1ccccc1` (stereo not given in full), in series [1], the inhibition turned out to be 23%. The Ki was over 250 nM in series [2] and 28.4 nM in series [3]. Also, in series [6], the half-life was 10 min.

As to `CN(C)C(=O)C1Cc2ccccc2N1C(=O)CCN1CCCC(c2ccccc2)CC1` (racemic), the inhibition in series [1] stood at 15%. Further, in series [2], the inhibitory constant (Ki) was over 250 nM.

`CN(C)C(=O)C1Cc2ccccc2N1C(=O)CCN1CCC(c2ccccn2)CC1` (racemic): the inhibition entry in series [1] was “inactive”. Also, in series [2], the Ki was over 250 nM.

For the compound `CN(C)C(=O)C1Cc2ccccc2N1C(=O)CCN1CCC(c2ccccc2C(F)(F)F)CC1` (racemic), the Ki in series [2] came to 31.5 nM.

Turning to `CN(C)C(=O)C1Cc2ccccc2N1C(=O)CCN1CCC(c2ccccc2)CC1` (racemic), the values for the Ki in series [2] and in series [3] were 26.2 nM and 502 nM, respectively. For the same compound, in series [4], the IC50 is 2300 nM. In addition, in series [5], the Ratio Ki is 19.

For `CN(C)C(=O)C1Cc2ccccc2N1C(=O)CCN1CCN(Cc2ccccc2)CC1` (racemic), the inhibition in series [1] was 11%. Moreover, the Ki is over 250 nM in series [2] and over 450 nM in series [3].
